Assay results reported in ChEMBL document CHEMBL1153207, “Continued exploration of the triazolopyridine scaffold as a platform for p38 MAP kinase inhibition” (Bioorg Med Chem Lett, 2010).
pIC50: −log10 of the molar value.

Experiments:
[1] = molecular target: Mitogen-activated protein kinase 14 (Homo sapiens, UniProt Q16539); experiment: Inhibition of p38 alpha
[2] = Metabolic stability in human liver microsomes at 2 uM; assay type: ADME, Microsome; details: read-out: Stability
[3] = Metabolic stability in rat liver microsomes at 2 uM; assay type: ADME, Microsome; details: read-out: Stability
Rattus norvegicus = experiment: Inhibition of LPS-stimulated TNFalpha release Lewis rat at 5 mg/kg after 4 hrs by ELISA; assay type: functional
Summary of the method: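 Male Lewis rats were pre-dosed with compound at set times before an iv lipopolysaccharide challenge. Blood was taken 1.5 h after challenge and TNF-α levels were measured by ELISA.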

Mitogen-activated protein kinase 14, sequence (Q16539 whole entry): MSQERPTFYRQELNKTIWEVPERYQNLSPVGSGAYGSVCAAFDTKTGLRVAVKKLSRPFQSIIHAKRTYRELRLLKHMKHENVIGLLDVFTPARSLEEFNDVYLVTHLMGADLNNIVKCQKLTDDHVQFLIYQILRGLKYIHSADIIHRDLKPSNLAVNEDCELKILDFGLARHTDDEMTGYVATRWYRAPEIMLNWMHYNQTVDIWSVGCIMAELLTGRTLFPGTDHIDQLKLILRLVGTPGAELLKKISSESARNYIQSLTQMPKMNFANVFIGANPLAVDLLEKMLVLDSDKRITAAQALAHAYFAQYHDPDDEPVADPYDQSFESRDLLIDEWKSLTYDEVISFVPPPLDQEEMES

Compound | pIC50 [1] | remaining at 2 µM [2] | remaining at 2 µM [3] | inhibition in vivo at 5 mg/kg (Rattus norvegicus)
Fc1ccc(Sc2ccc3nnc(-c4ccc(F)cc4F)n3c2)c(F)c1 | 8.14 |  |  | 
CC(C)c1nnc2cc(Cl)c(Sc3ccc(F)cc3F)cn12 |  | 71% | 37% | 
CC(C)c1nnc2ccc(Sc3ccc(F)cc3F)cn12 |  | 89% | 46% | 61%
O=C(O)c1ccc(-c2nnc3ccc(Sc4ccc(F)cc4F)cn23)cc1 | 5.93 |  |  | 
CC(C)c1nnc2ccc(Sc3ccc(F)cc3C(F)(F)F)cn12 | < 5.00 |  |  | 
COC(=O)c1ccc(-c2nnc3ccc(Sc4ccc(F)cc4F)cn23)cc1 | 6.49 |  |  | 
Fc1ccc(Sc2ccc3nnc(C4CCNCC4)n3c2)c(F)c1 | 5.42 |  |  | 
CC(C)c1nnc2ccc(Sc3ccc(F)cc3F)c(Cl)n12 |  | 65% | 23% | 
CC(C)c1nnc2ccc(Sc3ccc(Br)cc3C(F)(F)F)cn12 | < 5.00 |  |  | 
CC(C)c1nnc2ccc(C(=O)c3ccc(F)cc3F)cn12 | 5.98 | 74% | 88% | 
CC(C)c1nnc2ccc(C(=O)Nc3cc(F)cc(F)c3)cn12 | < 5.00 |  |  | 
CC(C)c1nnc2ccc(C(=O)Cc3cc(F)cc(F)c3)cn12 | 5.13 |  |  | 
CC(C)c1nnc2cc(Cl)c(Sc3ccc(F)cc3F)c(Cl)n12 |  | 39% | 20% | 
CC(C)c1nnc2ccc(Sc3ccc(Cl)cc3Cl)cn12 | 5.08 |  |  | 
CC(C)c1nnc2ccc([S+]([O-])c3ccc(F)cc3F)cn12 (centres undefined) |  | 100% | 100% | 
CC(C)c1nnc2cc(Cl)c(Sc3ccc(F)cc3F)c(Br)n12 |  | 24% | 9% | 
CC(C)c1nnc2ccc(CCc3ccc(F)cc3F)cn12 | 7.07 | 53% | 54% | 
CC(C)c1nnc2ccc(S(=O)(=O)c3ccc(F)cc3F)cn12 | < 5.00 |  |  | 
